Tests used:
[1] = molecular target: T1, Adenosine receptor A1 (Rattus norvegicus, UniProt P25099); assay: Displacement of [3H]CCPA from adenosine receptor A1 in rat brain cortical membranes; type: cell membranes
T1 sequence (P25099 whole entry): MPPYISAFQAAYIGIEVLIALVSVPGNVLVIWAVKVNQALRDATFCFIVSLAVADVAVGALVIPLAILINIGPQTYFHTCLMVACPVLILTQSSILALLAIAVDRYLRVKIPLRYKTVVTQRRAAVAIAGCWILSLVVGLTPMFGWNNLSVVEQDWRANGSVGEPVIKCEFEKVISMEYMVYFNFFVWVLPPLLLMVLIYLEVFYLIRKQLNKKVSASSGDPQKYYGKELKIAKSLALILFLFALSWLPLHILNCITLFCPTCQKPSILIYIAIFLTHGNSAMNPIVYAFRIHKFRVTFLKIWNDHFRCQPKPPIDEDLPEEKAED
In short: (§1)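 Native rat receptors: A1 in brain cortical membranes with [3H]CCPA, A2A in brain striatal membranes, from frozen unstripped rat brains. Compounds were first screened at a single high concentration in three independent experiments.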

[2] = molecular target: Adenosine receptor A2a (Rattus norvegicus, UniProt P30543); assay: Displacement of [3H]MSX2 from adenosine receptor A2a in rat brain striatal membranes; type: cell membranes, Membrane
Adenosine receptor A2a, sequence (P30543 whole entry): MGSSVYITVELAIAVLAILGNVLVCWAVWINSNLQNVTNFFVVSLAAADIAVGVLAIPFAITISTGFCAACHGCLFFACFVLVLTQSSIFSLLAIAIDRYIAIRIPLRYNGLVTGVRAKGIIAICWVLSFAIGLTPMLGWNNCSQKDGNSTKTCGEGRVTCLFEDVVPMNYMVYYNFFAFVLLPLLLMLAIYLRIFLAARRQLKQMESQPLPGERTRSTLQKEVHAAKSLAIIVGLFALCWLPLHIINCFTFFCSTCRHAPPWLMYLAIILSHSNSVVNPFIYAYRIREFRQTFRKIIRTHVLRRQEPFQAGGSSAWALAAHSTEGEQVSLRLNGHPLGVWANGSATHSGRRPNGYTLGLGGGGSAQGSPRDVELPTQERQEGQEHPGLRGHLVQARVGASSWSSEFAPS
In short: as §1, with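 “experiments. Active compounds then had full inhibition curves over at least 3 orders of magnitude of concentration.” for “experiments.”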

[3] = molecular target: T2, Adenosine receptor A2b (Homo sapiens, UniProt P29275); assay: Displacement of [3H]PSB-603 from recombinant human adenosine receptor A2b expressed in CHO cell membranes
T2 sequence (P29275 whole entry): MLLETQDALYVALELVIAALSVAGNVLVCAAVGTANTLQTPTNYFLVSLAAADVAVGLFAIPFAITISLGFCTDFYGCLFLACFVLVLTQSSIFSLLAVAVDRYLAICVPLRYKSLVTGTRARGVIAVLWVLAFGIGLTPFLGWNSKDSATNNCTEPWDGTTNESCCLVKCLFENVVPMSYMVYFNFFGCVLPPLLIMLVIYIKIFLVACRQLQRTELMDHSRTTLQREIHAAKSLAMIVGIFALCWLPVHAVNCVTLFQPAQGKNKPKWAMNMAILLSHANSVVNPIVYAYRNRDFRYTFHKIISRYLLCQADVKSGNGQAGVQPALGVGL
In short: (§2)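 Membranes came from CHO cells expressing recombinant receptors (human A1, A2A, A2B, A3; rat A2B, A3). Radioligands were [3H]CCPA for A1 and [3H]PSB-11 or [3H]NECA for A3. A single high concentration was screened first, in three experiments for A1/A2A and two for A2B/A3.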

[4] = molecular target: T3, Adenosine receptor A3 (Homo sapiens) (UniProt P0DMS8); assay: Displacement of [3H]PSB11 from recombinant human adenosine receptor A3 expressed in CHO cell membranes at 1 uM
T3 sequence (whole entry): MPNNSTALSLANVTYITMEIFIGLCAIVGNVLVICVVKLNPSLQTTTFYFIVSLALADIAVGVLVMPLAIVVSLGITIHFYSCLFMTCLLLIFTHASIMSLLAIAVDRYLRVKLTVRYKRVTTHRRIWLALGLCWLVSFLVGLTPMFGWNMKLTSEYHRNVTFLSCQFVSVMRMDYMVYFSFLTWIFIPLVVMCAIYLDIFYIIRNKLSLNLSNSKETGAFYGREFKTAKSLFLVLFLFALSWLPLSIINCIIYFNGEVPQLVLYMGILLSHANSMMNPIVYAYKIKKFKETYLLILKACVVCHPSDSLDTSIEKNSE
In short: as §2, with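 “A2B/A3. Full inhibition curves spanning at least 3 log units were run for potent compounds.” for “A2B/A3.”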

[5] = molecular target: T4, Adenosine receptor A1 (Rattus norvegicus) (UniProt P25099); assay: Displacement of [3H]CCPA from adenosine receptor A1 in rat brain cortical membranes at 10 uM; type: cell membranes; settings: 1 uM, in the assay text read “at 1 uM” for “at 10 uM”
T4 sequence (whole entry): T1 sequence (P25099 whole entry)
In short: as §1, with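 “experiments. Active compounds then had full inhibition curves over at least 3 orders of magnitude of concentration.” for “experiments.”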

[6] = molecular target: Adenosine receptor A2a (Rattus norvegicus) (UniProt P30543); assay: Displacement of [3H]MSX2 from Adenosine receptor A2a in rat brain striatal membranes at 10 uM; type: cell membranes; settings: Membrane
Adenosine receptor A2a (Rattus norvegicus), sequence (P30543 whole entry): as the sequence (P30543 whole entry) above
In short: as §1, with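 “experiments. Active compounds then had full inhibition curves over at least 3 orders of magnitude of concentration.” for “experiments.”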

[7] = molecular target: T5, Adenosine receptor A3 (Homo sapiens, UniProt P0DMS8); assay: Displacement of [3H]PSB-11 from recombinant human adenosine receptor A3 expressed in CHO cell membranes
T5 sequence (P0DMS8 whole entry): T3 sequence (whole entry)

Ki [1]: > 1 µM
Ki [2]: > 10 µM
Ki [3]: > 1 µM
inhibition [4]: 3%
inhibition [5]: 4%
inhibition [6]: 35%
Ki [7]: > 1 µM
Compound: Cn1c(=O)c2c(nc3n2CCN(CCc2ccc(O)cc2)C3)n(C)c1=O

— ChEMBL document CHEMBL3826885, “Similarities and differences in affinity and binding modes of tricyclic pyrimido- and pyrazinoxanthines at human and rat adenosine receptors” (Bioorg Med Chem, 2016)
